Inhibition and IC50 data for 13 molecules are collected here from ChEMBL document CHEMBL2390901, “Synthesis and biological evaluation of N-(4-hydroxy-3-mercaptonaphthalen-1-yl)amides as inhibitors of angiogenesis and tumor growth” (Eur J Med Chem, 2013).

The target in assay [1] is RAC-alpha serine/threonine-protein kinase (Homo sapiens) (UniProt P31749). As to the kind of experiment: Inhibition of AKT1 (unknown origin) at 10 uM after 30 mins by fluorescence assay. In a few lines: (§1)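 Single 10 μM test. Enzyme preincubated with compound in Hepes/Tris pH 7.4, EGTA/Tris, MgCl2, DTT, 0.008 % Tween 20. Substrate peptide and ATP added; 30 min at room temperature. Stopped with EDTA; europium-labelled anti-phospho PT66 antibody added, TR-FRET read after 60 min. Percent inhibition versus control enzyme activity; no-enzyme basal control; duplicate.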
Chain of RAC-alpha serine/threonine-protein kinase (Homo sapiens) (P31749 whole entry): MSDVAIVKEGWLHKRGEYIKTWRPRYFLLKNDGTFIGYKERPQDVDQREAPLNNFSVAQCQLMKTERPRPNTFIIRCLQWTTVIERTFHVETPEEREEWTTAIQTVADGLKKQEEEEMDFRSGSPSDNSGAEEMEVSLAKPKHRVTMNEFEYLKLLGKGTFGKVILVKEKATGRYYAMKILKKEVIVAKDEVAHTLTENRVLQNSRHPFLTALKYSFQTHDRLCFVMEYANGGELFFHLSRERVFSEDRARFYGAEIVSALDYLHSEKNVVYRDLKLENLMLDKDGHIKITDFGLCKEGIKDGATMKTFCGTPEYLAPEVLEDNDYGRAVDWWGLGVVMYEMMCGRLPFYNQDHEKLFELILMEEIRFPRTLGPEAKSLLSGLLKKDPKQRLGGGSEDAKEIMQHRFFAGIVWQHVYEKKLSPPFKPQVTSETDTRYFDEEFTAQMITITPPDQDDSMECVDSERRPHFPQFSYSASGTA

Another assay concerns HCT-116. As to the kind of experiment: Antiproliferative activity against human HCT116 cells after 48 hrs by MTT assay. The assay is classed as functional, cell-based. The note with it: HCT-116, 48 h. In a few lines:
(§2)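 Cells kept in RPMI 1640 with 10 % FBS at 37 °C, 5 % CO2. Seeded 5,000/well, allowed 4 h, then exposed to serial dilutions for 48 h. MTT added for the last 4 h; formazan dissolved in DMSO, absorbance at 570 nm.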

The test system of a further assay is Aorta. As to the kind of experiment: Antiangiogenic activity in Sprague-Dawley rat aortic rings assessed as inhibition of microvessel outgrowth at 50 uM after 6 days by matrigel assay. Type of assay: functional. Put shortly:
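Aortas from 8–10-week-old male Sprague Dawley rats cleaned of fibroadipose tissue, cut into 1-mm rings, embedded between two Matrigel layers. Compound or vehicle (0.5 % DMSO) added every other day for 6 days; imaged day 7 (×200). Sprouting area quantified as pixels versus vehicle; mean ± SD, three independent experiments.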

In a further assay the test system is PC-3. As to the kind of experiment: Antiproliferative activity against human PC3 cells after 48 hrs by MTT assay. The assay is classed as functional, cell-based. Particulars: PC-3, 48 h. Put shortly:
as §2

For assay [2], the target named is ALK tyrosine kinase receptor (Homo sapiens) (UniProt Q9UM73). The assay can be described thus: Inhibition of ALK (unknown origin) at 10 uM after 30 mins by fluorescence assay. In a few lines:
as §1

The subject of another assay is MDA-MB-231. As to the kind of experiment: Antiproliferative activity against human MDA-MB-231 cells after 48 hrs by MTT assay. The assay is classed as functional, cell-based. The note with it: MDA-MB-231, 48 h. In a few lines:
as §2

A further assay relates to HUVEC. As to the kind of experiment: Antiangiogenic activity in HUVEC assessed as inhibition of tube formation at 50 uM after 6 hrs by matrigel assay. The assay is classed as functional. The note with it: Homo sapiens. Put shortly: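 HUVECs seeded at 40,000 cells/well on Matrigel (gelled 30 min, 37 °C) in M199 with 5 % FBS plus compound or vehicle (0.5 % DMSO); 6 h at 37 °C, 5 % CO2. Tubes photographed by phase-contrast (×200); tube area measured as pixels and compared with vehicle. Mean ± SD of three independent experiments.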

The source made the active and inactive calls. The rule behind the calls is not given here. A value given as a limit tells only on which side of the number the result lay.

Chain of ALK tyrosine kinase receptor (Homo sapiens) (Q9UM73 19-1620 limits assumed): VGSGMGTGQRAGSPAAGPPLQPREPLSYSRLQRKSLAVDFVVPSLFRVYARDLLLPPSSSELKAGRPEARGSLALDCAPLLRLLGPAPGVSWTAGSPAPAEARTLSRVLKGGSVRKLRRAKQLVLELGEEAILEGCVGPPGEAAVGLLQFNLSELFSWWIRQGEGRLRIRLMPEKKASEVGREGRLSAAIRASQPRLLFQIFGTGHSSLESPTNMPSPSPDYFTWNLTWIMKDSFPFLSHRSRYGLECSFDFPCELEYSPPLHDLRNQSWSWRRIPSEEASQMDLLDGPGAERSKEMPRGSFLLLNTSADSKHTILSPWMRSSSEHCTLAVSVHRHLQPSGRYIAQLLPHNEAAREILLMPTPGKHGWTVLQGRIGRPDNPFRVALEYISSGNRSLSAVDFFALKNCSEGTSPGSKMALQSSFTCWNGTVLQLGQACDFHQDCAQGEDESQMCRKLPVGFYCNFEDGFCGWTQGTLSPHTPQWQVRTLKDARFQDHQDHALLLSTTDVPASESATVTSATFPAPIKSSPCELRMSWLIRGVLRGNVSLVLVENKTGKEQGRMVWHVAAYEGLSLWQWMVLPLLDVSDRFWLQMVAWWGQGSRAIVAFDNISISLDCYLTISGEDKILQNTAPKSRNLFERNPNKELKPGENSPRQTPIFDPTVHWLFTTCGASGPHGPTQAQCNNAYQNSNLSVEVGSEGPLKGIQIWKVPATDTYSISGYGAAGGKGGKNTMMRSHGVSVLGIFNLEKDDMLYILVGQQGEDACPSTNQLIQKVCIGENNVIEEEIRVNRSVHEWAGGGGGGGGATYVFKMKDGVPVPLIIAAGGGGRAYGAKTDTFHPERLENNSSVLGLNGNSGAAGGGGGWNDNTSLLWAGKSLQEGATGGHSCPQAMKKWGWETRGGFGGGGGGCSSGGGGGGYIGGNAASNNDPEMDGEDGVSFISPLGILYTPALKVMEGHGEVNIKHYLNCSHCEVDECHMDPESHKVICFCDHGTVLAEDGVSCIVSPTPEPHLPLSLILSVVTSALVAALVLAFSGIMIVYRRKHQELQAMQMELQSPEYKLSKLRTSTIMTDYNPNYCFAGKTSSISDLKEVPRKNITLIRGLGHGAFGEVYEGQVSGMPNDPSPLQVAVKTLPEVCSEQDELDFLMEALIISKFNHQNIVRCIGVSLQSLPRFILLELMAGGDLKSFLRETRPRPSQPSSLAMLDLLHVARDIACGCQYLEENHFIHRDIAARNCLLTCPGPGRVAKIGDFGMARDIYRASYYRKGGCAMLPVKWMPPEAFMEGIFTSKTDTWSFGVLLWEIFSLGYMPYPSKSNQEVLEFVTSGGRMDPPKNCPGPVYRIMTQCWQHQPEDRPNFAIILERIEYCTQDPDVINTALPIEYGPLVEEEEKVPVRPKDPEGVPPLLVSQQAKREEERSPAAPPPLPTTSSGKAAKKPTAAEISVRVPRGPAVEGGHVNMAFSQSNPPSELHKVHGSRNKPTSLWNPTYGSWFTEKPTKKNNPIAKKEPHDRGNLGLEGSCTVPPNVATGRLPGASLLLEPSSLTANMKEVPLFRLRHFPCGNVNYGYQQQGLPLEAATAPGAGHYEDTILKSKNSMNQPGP

With `O=C(Nc1cc(Sc2ncn[nH]2)c(O)c2ccccc12)c1ccc([N+](=O)[O-])cc1`, the inhibition in assay [1] is 37.3%; in assay [2] it was 3.37%. Further, the IC50 with HCT-116 was over 100 µM; in the assay with PC-3, 53.5 µM; in the assay on MDA-MB-231 it was over 100 µM. For the same molecule, in the assay on Aorta, the inhibition result was “Active”. In addition, the inhibition at 50 µM with HUVEC is over 80%.

The molecule `COc1cccc(C(=O)Nc2cc(Sc3ncn[nH]3)c(O)c3ccccc23)c1` came in with an inhibition in assay [1] of 19.4%. In addition, the IC50 is over 100 µM in the assay with HCT-116, 42.1 µM in the assay on PC-3 and over 100 µM with MDA-MB-231. The inhibition entry with Aorta was “Active”. For the same molecule, the inhibition entry in assay [2] was “inactive”.

In turn, `Cc1cccc(C(=O)Nc2cc(Sc3ncn[nH]3)c(O)c3ccccc23)c1` gave an inhibition in assay [1] of 20.2%. For the same molecule, the IC50 was over 100 µM in the assay with HCT-116, 59.5 µM in the assay on PC-3 and over 100 µM in the assay on MDA-MB-231. The inhibition result in the assay on Aorta was “Active”. The inhibition result in assay [2] is “inactive”.

The molecule `O=C(Nc1cc(Sc2ncn[nH]2)c(O)c2ccccc12)c1cccc([N+](=O)[O-])c1` returned an inhibition in assay [1] of 29.3%. Also, the IC50 with HCT-116 was determined as 70.2 µM; with PC-3 it was 26.9 µM; in the assay on MDA-MB-231, 48 µM. In the assay with Aorta, the inhibition entry is “Active”. In assay [2], the inhibition entry was “inactive”.

In the case of `O=C(Nc1cc(Sc2ncnc3nc[nH]c23)c(O)c2ccccc12)c1ccc([N+](=O)[O-])cc1`, the IC50 with HCT-116, in the assay with PC-3 and in the assay on MDA-MB-231 was over 100 µM throughout. Besides, the inhibition result with Aorta is “Active”.

Molecule `O=C(Nc1cc(Sc2ncn[nH]2)c(O)c2ccccc12)c1ccc2ccccc2c1` yielded an inhibition in assay [1] of 41.6%. The IC50 in the assay with HCT-116 is over 100 µM; in the assay on PC-3 it was over 100 µM; in the assay with MDA-MB-231 it was 45.1 µM. For the same molecule, the inhibition result with Aorta is “Active”. For the same molecule, in assay [2], the inhibition entry was “inactive”.

Consider `O=C(Nc1cc(Sc2nncs2)c(O)c2ccccc12)c1ccc(Cl)cc1`, for which the inhibition in assay [1] worked out at 7.5%; in assay [2] it was 4.2%. For the same molecule, the IC50 in the assay with HCT-116, in the assay with PC-3 and with MDA-MB-231 was over 100 µM each time. In addition, in the assay on Aorta, the inhibition result is “Active”. Moreover, the inhibition at 50 µM with HUVEC was over 80%.

As to `COc1ccc(/C=C/C(=O)Nc2cc(Sc3ncn[nH]3)c(O)c3ccccc23)cc1OC`, the inhibition in assay [1] is 31.6%; in assay [2] it was 14.9%. The values for the concentration for half-maximal inhibition (IC50) in the assay on HCT-116, in the assay with PC-3 and with MDA-MB-231 were over 100 µM, over 100 µM and 52.5 µM, respectively. For the same molecule, the inhibition result with Aorta was “Active”.

As for `CN[C@@H]1C[C@H]2O[C@@](C)([C@@H]1OC)n1c3ccccc3c3c4c(c5c6ccccc6n2c5c31)C(=O)NC4`, the inhibition in assay [2] is 97.9%.

Consider `O=C(/C=C/c1ccc([N+](=O)[O-])cc1)Nc1cc(Sc2ncn[nH]2)c(O)c2ccccc12`, for which the inhibition in assay [1] was 40.6%. Also, the IC50 in the assay with HCT-116, with PC-3 and with MDA-MB-231 was over 100 µM in each case. In the assay with Aorta, the inhibition result was “Active”. The inhibition result in assay [2] was “inactive”.

For `Cn1nnnc1Sc1cc(NC(=O)c2ccc(Cl)cc2)c2ccccc2c1O`, the inhibition in assay [1] is 13.1%. Also, the IC50 with HCT-116, in the assay on PC-3 and in the assay with MDA-MB-231 was over 100 µM in each case. For the same molecule, the inhibition result with Aorta is “Active”. In addition, the inhibition entry in assay [2] is “inactive”.

Molecule `COc1ccc(C(=O)Nc2cc(Sc3ncn[nH]3)c(O)c3ccccc23)cc1` came in with an inhibition in assay [1] of 30.8%. The half-inhibitory concentration (IC50) in the assay with HCT-116, with PC-3 and in the assay with MDA-MB-231 was over 100 µM each time. The inhibition result in the assay on Aorta is “Active”. Besides, the inhibition result in assay [2] is “inactive”.

As to `O=C(/C=C/c1ccc(Cl)cc1)Nc1cc(Sc2ncn[nH]2)c(O)c2ccccc12`, the values for the inhibition in assay [1] and in assay [2] were 31.8% and 0.7%, respectively. In addition, the IC50 with HCT-116, with PC-3 and in the assay on MDA-MB-231 was over 100 µM in each case. Further, the inhibition result with Aorta was “Active”.
